Source: ChEMBL document CHEMBL1135862, “Bioactive 4-substituted-6-methyl-2-pyrones with promising cytotoxicity against A2780 and K562 cell lines” (Bioorg Med Chem Lett, 2002)

What was measured:
A2780 = test: Inhibitory concentration in vitro for cytotoxic activity against A 2780 human ovarian carcinoma cells; assay type: functional, cell-based
Method in brief: (§1)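 MTT assay in 96-well plates, seeding 400–1000 cells/well. Cells recover 24 h, then drug in medium is added, three wells per dose. Incubate 5 days at 37 °C in 5% CO₂. Add MTT (3 mg/mL) for 3 h, dissolve formazan in DMSO, read at 540 nm minus 620 nm. Percent growth inhibition per dose comes from duplicate experiments, reported as mean and SD; IC50 is derived from these.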

Bacillus subtilis [1] = test: Antimicrobial activity against Bacillus subtilis after 96 hr incubation; assay type: functional; parameters: concentration or dose not given beside the values
Method in brief: (§2)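 Agar diffusion on cellulose disks loaded with 200 µg compound each. Bacteria read after 96 h, yeasts after 48 h. Activity is recorded as the radius in mm, or percent, of the inhibition zone. Squalestatin S1 (200 µg/disk) served as control in the yeast assay.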

Candida albicans [2] = test: Anti fungal activity against Candida albicans after 48 hr incubation; assay type: functional; parameters: concentration or dose not given beside the values; method in brief: as §2
Candida albicans [3] = test: Antimicrobial activity against Candida albicans after 48 hr incubation; assay type: functional; method in brief: as §2
Escherichia coli [4] = test: Antimicrobial activity against Escherichia coli after 96h incubation; assay type: functional; method in brief: as §2
Escherichia coli [5] = test: Antimicrobial activity against the Escherichia coli after 96 hr incubation; assay type: functional; parameters: concentration or dose not given beside the values; method in brief: as §2
K562 = test: Inhibitory concentration in vitro for cytotoxic activity against K 562 human chronic myelogenous leukemia cells; assay type: functional, cell-based; method in brief: as §1
[6] = tested on: Schizosaccharomyces pombe; test: The compound was evaluated for antimicrobial activity against Schizosaccharomyces pombe after 48 hr incubation; assay type: functional; method in brief: as §2
[7] = tested on: Schizosaccharomyces pombe; test: Antimicrobial activity against Schizosaccharomyces pombe after 48 hr incubation; assay type: functional; method in brief: as §2
Saccharomyces cerevisiae [8] = test: Antimicrobial activity against Saccharomyces cerevisiae after 48 hr incubation; assay type: functional; method in brief: as §2
Staphylococcus aureus [9] = test: The compound was evaluated for anti microbial activity against Staphylococcus aureus after 96 hr incubation; assay type: functional; parameters: concentration or dose not given beside the values; method in brief: as §2
Staphylococcus aureus [10] = test: Antimicrobial activity against Staphylococcus aureus after 96h incubation; assay type: functional; method in brief: as §2
Saccharomyces cerevisiae [11] = test: Compound was evaluated for anti fungal activity against Saccharomyces cerevisiae after 48 hr incubation; assay type: functional; method in brief: as §2
Bacillus subtilis [12] = test: Antimicrobial activity against Bacillus subtilis after 96h incubation; assay type: functional; method in brief: as §2

| SMILES | IC50 (A2780) | Inhibition (Bacillus subtilis [1]) | Inhibition (Candida albicans [2]) | Inhibition (Candida albicans [3]) | Inhibition (Escherichia coli [4]) | Inhibition (Escherichia coli [5]) | IC50 (K562) | Inhibition [6] | Inhibition [7] | Inhibition (Saccharomyces cerevisiae [8]) | Inhibition (Staphylococcus aureus [9]) | Inhibition (Staphylococcus aureus [10]) | Inhibition (Saccharomyces cerevisiae [11]) | Inhibition (Bacillus subtilis [12]) |
| --- | --- | --- | --- | --- | --- | --- | --- | --- | --- | --- | --- | --- | --- | --- |
| CCCCCCCc1cc(C)oc(=O)c1 | 41.8 µM | 18.2% | 18.2% | 16 mm | 17 mm | 19.3% | 28.7 µM | 34.1% | 30 mm | 5 mm | 15.9% | 14 mm | 5.7% | 16 mm |
| CCc1cc(C)oc(=O)c1 | > 50 µM |  |  | 0 mm | 21 mm | 23.8% | > 50 µM | 0 radii mm-1 |  | 0 mm |  | 0 mm |  | 0 mm |
